Laboratory results as given in ChEMBL document CHEMBL1166007, “Anti-AIDS agents 82: synthesis of seco-(3'R,4'R)-3',4'-di-O-(S)-camphanoyl-(+)-cis-khellactone (DCK) derivatives as novel anti-HIV agents” (Bioorg Med Chem, 2010).
pEC50, pIC50: −log10 of the molar value. The source made the active and inactive calls. The rule behind the calls is not given here.

Legend:
[1] = tested on: Human immunodeficiency virus 1; assay: Antiviral activity against HIV1 NL4-3 infected in human MT4 cells assessed as inhibition of viral p24 antigen production after 4 days by ELISA; type: functional, organism-based; conditions: Human immunodeficiency virus 1, NL4-3, MT4, 96 h
Procedure, shortened: (§1)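 HIV-1 NL4-3 or RTMDR (multi-RT inhibitor-resistant) virus infected MT-4 cells at MOI 0.001 in 96-well culture. On day 4 post-infection, culture supernatants were collected and p24 was measured by ELISA. TI = IC50/EC50. Values are averages of at least three separate experiments. Top tested concentration 20 μM.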

[2] = Therapeutic index, ratio of IC50 for human MT4 cells to EC50 for multi-RT inhibitor-resistant HIV infected in human MT4 cells; type: cell-based; conditions: read-out: Ratio IC50/EC50; procedure, shortened: as §1
[3] = tested on: MT4; assay: Cytotoxicity against human MT4 cells after 4 days by XTT assay; type: cell-based; conditions: MT4, 96 h
[4] = tested on: Human immunodeficiency virus; assay: Antiviral activity against multi-RT inhibitor-resistant HIV infected in human MT4 cells assessed as inhibition of viral p24 antigen production after 4 days by ELISA; type: functional, organism-based; conditions: Human immunodeficiency virus 1, MT4, 96 h; procedure, shortened: as §1
[5] = tested on: Human immunodeficiency virus 1; assay: Antiviral activity against HIV1 3B infected in human MT2 cells assessed as inhibition of viral p24 antigen production after 6 days by ELISA; type: functional, organism-based; conditions: Human immunodeficiency virus 1, 3B, MT2, 144 h
Procedure, shortened: (§2)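 Human T-cell MT-2 line kept with L-glutamine at 37 °C and 5% CO2. Compounds were dissolved in DMSO and screened at final 100, 20, 4 and 0.8 μg/mL, with a highest tested concentration of 20 μM. Medium was changed on days 1 and 4. Supernatant p24 was measured by antigen capture on day 6.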

[6] = Therapeutic index, ratio of IC50 for human MT4 cells to EC50 for HIV1 NL4-3 infected in human MT4 cells; type: cell-based; conditions: read-out: Ratio IC50/EC50; procedure, shortened: as §1
[7] = tested on: MT2; assay: Cytotoxicity against human MT2 cells after 6 days by XTT assay; type: cell-based; conditions: MT2, 144 h
[8] = Therapeutic index, ratio of IC50 for human MT2 cells to EC50 for HIV1 3B infected in human MT2 cells; type: cell-based; conditions: read-out: Ratio IC50/EC50
[9] = tested on: Human immunodeficiency virus 1; assay: Antiviral activity against HIV1 3B infected in […] assessed as inhibition of viral p24 antigen production at 20 uM after 6 days by ELISA; type: functional, organism-based
Procedure, shortened: as §2, with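 “μM. Wells received […] at 3 × 10^5 cells/mL plus HIV-1 IIIB inoculum of 125 TCID50.” for “μM.”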

SMILES | pEC50 [1] | selectivity ratio [2] | pIC50 [3] | pEC50 [4] | pEC50 [5] | selectivity ratio [6] | pIC50 [7] | selectivity ratio [8] | inhibition [9]
CCc1cc(=O)c2ccc3c(c2o1)[C@@H](OC(=O)[C@@]12CC[C@@](C)(C(=O)O1)C2(C)C)[C@@H](OC(=O)[C@@]12CC[C@@](C)(C(=O)O1)C2(C)C)C(C)(C)O3 | 7.10 | 69.9 | 5.03 | 6.88 |  |  |  |  | 
Cc1cn([C@H]2CC(N=[N+]=[N-])[C@@H](CO)O2)c(=O)[nH]c1=O (single isomer, unassigned) [ZIDOVUDINE] |  |  |  |  | 7.36 |  |  |  | 
COc1ccc2c(C)cc(=O)oc2c1COC(=O)[C@@]12CC[C@@](C)(C(=O)O1)C2(C)C | < 4.44 |  | 4.20 |  |  | 1.71 |  |  | 
Cc1cc(=O)oc2c3c(ccc12)OC(C)(C)[C@H](OC(=O)[C@@]12CC[C@@](C)(C(=O)O1)C2(C)C)[C@@H]3OC(=O)[C@@]12CC[C@@](C)(C(=O)O1)C2(C)C |  |  |  |  | 6.90 |  | 4.41 | 301 | 
COc1ccc(N(Cc2c(OC(C)C)ccc3c(C)cc(=O)oc23)C(=O)[C@@]23CC[C@@](C)(C(=O)O2)C3(C)C)cc1 | 5.33 |  | 4.46 |  |  | 15 |  |  | 
CCOc1ccc2c(C)cc(=O)oc2c1COC(=O)[C@@]12CC[C@@](C)(C(=O)O1)C2(C)C | < 4.49 |  | 4.22 |  |  | 1.87 |  |  | 
Cc1cc(=O)oc2c(CSC(=O)[C@@]34CC[C@@](C)(C(=O)O3)C4(C)C)c(OC(C)C)ccc12 | 5.33 |  | 4.25 |  |  | 12 |  |  | 
COC(=O)COc1ccc2c(C)cc(=O)oc2c1COC(=O)[C@@]12CC[C@@](C)(C(=O)O1)C2(C)C | < 4.35 |  | 4.26 |  |  | 1.22 |  |  | 
Cc1cc(=O)oc2cc(OC(C)(C)[C@@H](COC(=O)[C@@]34CC[C@@](C)(C(=O)O3)C4(C)C)OC(=O)[C@@]34CC[C@@](C)(C(=O)O3)C4(C)C)ccc12 | < 4.70 |  | 4.70 | 4.70 |  |  | 4.41 |  | inactive
Cc1cc(=O)oc2c(CNC(=O)[C@@]34CC[C@@](C)(C(=O)O3)C4(C)C)c(OC(C)C)ccc12 | < 4.60 |  | 4.60 |  |  | 1 |  |  | 
Cc1cc(=O)oc2c([C@H](C)OC(=O)[C@@]34CC[C@@](C)(C(=O)O3)C4(C)C)c(OC(C)C)ccc12 | < 4.70 |  | 4.70 | 4.70 |  |  | 4.25 |  | inactive
CC(=O)c1ccc2c(c1C)[C@@H](OC(=O)[C@@]13CC[C@@](C)(C(=O)O1)C3(C)C)[C@@H](OC(=O)[C@@]13CC[C@@](C)(C(=O)O1)C3(C)C)C(C)(C)O2 |  |  |  |  |  |  | 4.40 |  | inactive
Cc1cc(=O)oc2c(CN(C)C(=O)[C@@]34CC[C@@](C)(C(=O)O3)C4(C)C)c(OC(C)C)ccc12 | 5.25 |  | 4.25 |  |  | 8 |  |  | 
Cc1cc(=O)oc2c([C@H](COC(=O)[C@@]34CC[C@@](C)(C(=O)O3)C4(C)C)OC(=O)[C@@]34CC[C@@](C)(C(=O)O3)C4(C)C)c(OC(C)C)ccc12 | < 4.70 |  | 4.70 | 4.70 |  |  | 4.41 |  | inactive
CCOc1c(C(C)=O)ccc2c1[C@@H](OC(=O)[C@@]13CC[C@@](C)(C(=O)O1)C3(C)C)[C@@H](OC(=O)[C@@]13CC[C@@](C)(C(=O)O1)C3(C)C)C(C)(C)O2 |  |  |  |  | 6.72 |  | 4.40 | 208 | 
